Data taken from ChEMBL document CHEMBL2401735, “Synthesis and cytotoxicity of novel (thiazol-2-yl)hydrazine derivatives as promising anti-Candida agents” (Eur J Med Chem, 2013).
≈ marks a conversion by molar mass, not a printed value.

Columns and labels:
Klebsiella oxytoca = experiment: Antibacterial activity against Klebsiella oxytoca assessed as growth inhibition after 18 to 22 hrs by broth microdilution method; type: functional
How it was run: (§1)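 Bacterial isolates subcultured for purity, identified conventionally. Broth microdilution per NCCLS in Mueller-Hinton II broth; plates with growth control (no compound) and medium-only control, incubated 18-22 h at 35 °C. MIC taken as lowest concentration giving complete growth inhibition by unaided eye.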

Pichia kudriavzevii = experiment: Anticandida activity against Candida krusei clinical isolate assessed as growth inhibition after 24 hrs by broth microdilution method; type: functional
How it was run: (§2)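 Clinical Candida isolates subcultured for purity and optimal growth before testing; compounds dissolved in DMSO. Broth microdilution per NCCLS in Sabouraud dextrose broth, serial dilutions, inoculum about 10³/mL, with growth control and medium-only control; 24 h incubation at 37 °C. MIC is the lowest concentration giving complete visible inhibition.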

Enterococcus faecalis = experiment: Antibacterial activity against […] assessed as growth inhibition after 18 to 22 hrs by broth microdilution method; type: functional; how it was run: as §1
Staphylococcus aureus = experiment: Antibacterial activity against Staphylococcus aureus assessed as growth inhibition after 18 to 22 hrs by broth microdilution method; type: functional; how it was run: as §1
Escherichia coli = experiment: Antibacterial activity against Escherichia coli assessed as growth inhibition after 18 to 22 hrs by broth microdilution method; type: functional; how it was run: as §1
Proteus mirabilis = experiment: Antibacterial activity against Proteus mirabilis assessed as growth inhibition after 18 to 22 hrs by broth microdilution method; type: functional; how it was run: as §1
[1] = tested on: Streptococcus alpha-hemolyticus; experiment: Antibacterial activity against Streptococcus alpha-hemolyticus assessed as growth inhibition after 18 to 22 hrs by broth microdilution method
Nakaseomyces glabratus = experiment: Anticandida activity against Candida glabrata clinical isolate assessed as growth inhibition after 24 hrs by broth microdilution method; type: functional; how it was run: as §2
[Candida] sake = Anticandida activity against Candida sake clinical isolate assessed as growth inhibition after 24 hrs by broth microdilution method; type: functional; settings: Fermentozyma sake; how it was run: as §2
Candida parapsilosis = experiment: Anticandida activity against Candida parapsilosis clinical isolate assessed as growth inhibition after 24 hrs by broth microdilution method; type: functional; settings: Lodderomyces parapsilosis; how it was run: as §2
Candida tropicalis = experiment: Anticandida activity against Candida tropicalis clinical isolate assessed as growth inhibition after 24 hrs by broth microdilution method; type: functional; how it was run: as §2
Enterobacter sp. = experiment: Antibacterial activity against Enterobacter spp. assessed as growth inhibition after 18 to 22 hrs by broth microdilution method; type: functional; how it was run: as §1
Staphylococcus warneri = experiment: Antibacterial activity against Staphylococcus warneri assessed as growth inhibition after 18 to 22 hrs by broth microdilution method; type: functional; how it was run: as §1
Candida albicans = experiment: Anticandida activity against Candida albicans clinical isolate assessed as growth inhibition after 24 hrs by broth microdilution method; type: functional; how it was run: as §2

| SMILES | MIC (Klebsiella oxytoca) [µg/mL] | MIC (Pichia kudriavzevii) [µg/mL] | MIC (Enterococcus faecalis) [µg/mL] | MIC (Staphylococcus aureus) [µg/mL] | MIC (Escherichia coli) [µg/mL] | MIC (Proteus mirabilis) [µg/mL] | MIC [1] [µg/mL] | MIC (Nakaseomyces glabratus) [µg/mL] | MIC ([Candida] sake) [µg/mL] | MIC (Candida parapsilosis) [µg/mL] | MIC (Candida tropicalis) [µg/mL] | MIC (Enterobacter sp.) [µg/mL] | MIC (Staphylococcus warneri) [µg/mL] | MIC (Candida albicans) [µg/mL] |
| --- | --- | --- | --- | --- | --- | --- | --- | --- | --- | --- | --- | --- | --- | --- |
| COc1ccc(-c2csc(NN=C(C)C)n2)c(OC)c1 | > 256 | 256 (≈ 879 µM) | > 256 | > 256 | > 256 | > 256 | > 256 | 128 (≈ 439 µM) | 256 (≈ 879 µM) | 256 (≈ 879 µM) | 256 (≈ 879 µM) | > 256 | > 256 | 128 (≈ 439 µM) |
| CCC(CC)=NNc1nc(-c2ccc(OC)cc2)cs1 | > 256 | 256 (≈ 885 µM) | > 256 | > 256 | > 256 | > 256 | > 256 | 32 (≈ 111 µM) | 256 (≈ 885 µM) | 256 (≈ 885 µM) | 64 (≈ 221 µM) | > 256 | > 256 | 16 (≈ 55.3 µM) |
| CCCCC/C(C)=N/Nc1nc(-c2ccc(C)cc2)cs1 | > 256 | 8 (≈ 26.5 µM) | > 256 | > 256 | > 256 | > 256 | > 256 | 2 (≈ 6.63 µM) | 8 (≈ 26.5 µM) | 8 (≈ 26.5 µM) | 4 (≈ 13.3 µM) | > 256 | > 256 | 0.5 (≈ 1.66 µM) |
| CC/C(C)=N/Nc1nc(-c2ccc(OC)cc2OC)cs1 | > 256 | 256 (≈ 838 µM) | > 256 | > 256 | > 256 | > 256 | > 256 | 128 (≈ 419 µM) | 256 (≈ 838 µM) | 256 (≈ 838 µM) | 256 (≈ 838 µM) | > 256 | > 256 | 64 (≈ 210 µM) |
| C=CCC/C(C)=N/Nc1nc(-c2ccc(Cl)cc2Cl)cs1 | > 256 | 8 (≈ 23.5 µM) | > 256 | > 256 | > 256 | > 256 | > 256 | 4 (≈ 11.8 µM) | 256 (≈ 752 µM) | 256 (≈ 752 µM) | 8 (≈ 23.5 µM) | > 256 | > 256 | 2 (≈ 5.88 µM) |
| CCCC/C(CC)=N/Nc1nc(-c2ccc(Cl)cc2Cl)cs1 | > 256 | 4 (≈ 11.2 µM) | > 256 | > 256 | > 256 | > 256 | > 256 | 4 (≈ 11.2 µM) | 8 (≈ 22.5 µM) | 8 (≈ 22.5 µM) | 4 (≈ 11.2 µM) | > 256 | > 256 | 2 (≈ 5.61 µM) |
| CCCC/C(CC)=N/Nc1nc(-c2ccc(OC)cc2OC)cs1 | > 256 | 256 (≈ 737 µM) | > 256 | > 256 | > 256 | > 256 | > 256 | 128 (≈ 368 µM) | 256 (≈ 737 µM) | 256 (≈ 737 µM) | 256 (≈ 737 µM) | > 256 | > 256 | 128 (≈ 368 µM) |
| C/C(CC(C)C)=N\Nc1nc(-c2ccc(Cl)cc2Cl)cs1 | > 256 | 256 (≈ 748 µM) | > 256 | > 256 | > 256 | > 256 | > 256 | 128 (≈ 374 µM) | 256 (≈ 748 µM) | 256 (≈ 748 µM) | 256 (≈ 748 µM) | > 256 | > 256 | 256 (≈ 748 µM) |
| CCCCCC/C(C)=N/Nc1nc(-c2ccc(OC)cc2OC)cs1 | > 256 | 256 (≈ 708 µM) | > 256 | > 256 | > 256 | > 256 | > 256 | 64 (≈ 177 µM) | 256 (≈ 708 µM) | 256 (≈ 708 µM) | 256 (≈ 708 µM) | > 256 | > 256 | 64 (≈ 177 µM) |
| CC/C(C)=N/Nc1nc(-c2ccc(Cl)cc2Cl)cs1 | > 256 | 8 (≈ 25.5 µM) | > 256 | > 256 | > 256 | > 256 | > 256 | 4 (≈ 12.7 µM) | 8 (≈ 25.5 µM) | 8 (≈ 25.5 µM) | 4 (≈ 12.7 µM) | > 256 | > 256 | 2 (≈ 6.36 µM) |
| CCCCC/C(C)=N/Nc1nc(-c2ccc(Cl)cc2Cl)cs1 | > 256 | 4 (≈ 11.2 µM) | > 256 | > 256 | > 256 | > 256 | > 256 | 2 (≈ 5.61 µM) | 16 (≈ 44.9 µM) | 16 (≈ 44.9 µM) | 4 (≈ 11.2 µM) | > 256 | > 256 | 2 (≈ 5.61 µM) |
| C=CCC/C(C)=N/Nc1nc(-c2ccc(OC)cc2OC)cs1 | > 256 | 256 (≈ 772 µM) | > 256 | > 256 | > 256 | > 256 | > 256 | 128 (≈ 386 µM) | 256 (≈ 772 µM) | 256 (≈ 772 µM) | 256 (≈ 772 µM) | > 256 | > 256 | 64 (≈ 193 µM) |
| CCC/C(C)=N/Nc1nc(-c2ccc(Cl)cc2Cl)cs1 | > 256 | 256 (≈ 780 µM) | > 256 | > 256 | > 256 | > 256 | > 256 | 2 (≈ 6.09 µM) | 256 (≈ 780 µM) | 256 (≈ 780 µM) | 4 (≈ 12.2 µM) | > 256 | > 256 | 2 (≈ 6.09 µM) |
| OC(Cn1cncn1)(Cn1cncn1)c1ccc(F)cc1F [FLUCONAZOLE] | – | 4 (≈ 13.1 µM) | – | – | – | – | – | 4 (≈ 13.1 µM) | 4 (≈ 13.1 µM) | 4 (≈ 13.1 µM) | 4 (≈ 13.1 µM) | – | – | 4 (≈ 13.1 µM) |
| CC(C)(O/N=C(\C(=O)N[C@@H]1C(=O)N2C(C(=O)[O-])=C(C[n+]3ccccc3)CS[C@H]12)c1csc(N)n1)C(=O)O [CEFTAZIDIME] | 8 (≈ 14.6 µM) | – | 4 (≈ 7.32 µM) | 2 (≈ 3.66 µM) | 4 (≈ 7.32 µM) | 8 (≈ 14.6 µM) | 4 (≈ 7.32 µM) | – | – | – | – | 8 (≈ 14.6 µM) | 4 (≈ 7.32 µM) | – |
| COC1=CC(=O)C[C@@H](C)[C@]12Oc1c(Cl)c(OC)cc(OC)c1C2=O [GRISEOFULVIN] | – | 8 (≈ 22.7 µM) | – | – | – | – | – | 4 (≈ 11.3 µM) | 8 (≈ 22.7 µM) | 8 (≈ 22.7 µM) | 8 (≈ 22.7 µM) | – | – | 4 (≈ 11.3 µM) |
